These results are taken from PubChem BioAssay.

A short description of experiment [1]: hit retest on RPL19A-GFP reporter strain – cell-based, S. cerevisiae, flow cytometry, cherry picks, mother/daughter gates, confirmation (AID 2270;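 active = GFP response below 50% of the DMSO control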). The conditions noted are these: 3 h, at 10 µM, stronger effect = lower value, 100 = same GFP as DMSO wells. (In flow cytometry, cells or beads pass a laser one at a time.)
Experiment [2] in a line: yeast TOR pathway reporter LAP4-GFP change – cell-based, cherry picks, flow cytometry, mother/daughter gates, confirmation (AID 2271;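 active = GFP response above 150% of the DMSO control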;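 also: ratio of sample to DMSO plate mean so 100% equals DMSO level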). The conditions noted are these: S. cerevisiae LAP4-GFP strain, 3 h, at 10 µM, stronger effect = higher value, 100 means same as DMSO control. In short, it runs like this: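 Material: Alexa Fluor 633-labelled Saccharomyces cerevisiae GFP-fusion strain, single-plex | Amount: Yeast cells seeded at OD600 of 0.2 | Buffer or medium: SC growth medium | Schedule: 3 h exposure, 30 °C | Measured by: HT flow cytometry, GFP fluorescence channel | Evaluation: % GFP response vs DMSO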

Experiment [3] in a line: TOR pathway reporter MEP2-GFP, retest of hits – S. cerevisiae, flow cytometry GFP, cherry picks, confirmation (AID 2272;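 active = GFP response above 150% of the DMSO control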;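 also: ratio of well signal to plate DMSO mean so 100% equals DMSO level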). The conditions noted are these: S. cerevisiae MEP2-GFP strain, 3 h, at 10 µM, stronger effect = higher value.
The nature of experiment [4]: yeast AGP1-GFP fluorescence change, single-dose – cell-based, flow cytometry, S. cerevisiae, cherry picks, confirmation (AID 2273).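 Also: median GFP channel fluorescence over the whole cell population gate.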 The conditions noted are these: S. cerevisiae AGP1-GFP strain, 3 h, at 10 µM.
Experiment [5] can be described thus: TOR pathway CIT2 reporter hit retest – S. cerevisiae, GFP fusion, cherry picks, mother/daughter gates, confirmation (AID 2274). The conditions noted are these: S. cerevisiae CIT2-GFP strain, flow cytometry, 3 h, at 10 µM, stronger effect = higher value.
The mark [6] stands for this setting: measured here: daughter cell gate.
Setting [7] is: measured here: mother cell gate.
Setting [8] is: measured here: daughter cell gate response.
[9] abbreviates: measured here: mother cell gate response.

Active and inactive are the calls of the source.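 The calls were made as follows, unless noted: active = GFP response above 150% of the DMSO level; inconclusive = fewer than 70 events counted for a yeast strain; inactive = the rest.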

`CCN(CC)c1ccc(/C=C2\SC(=O)N(C(C)C)C2=O)o1`: the GFP response vs DMSO was 99.6% (inactive) in experiment [1], 99.8% in experiment [1] (setting [6]), 96.5% in experiment [1] (setting [7]) and 132% (inactive) in experiment [3]. Further, the GFP response relative to DMSO in experiment [2] was 117% (inactive); in experiment [2] (setting [8]), 116%; in experiment [2] (setting [9]), 117%. The GFP response, % of DMSO was 105% (inactive) in experiment [4], 112% (inactive) in experiment [5], 115% in experiment [5] (setting [6]) and 110% in experiment [5] (setting [7]).

Regarding `O=[N+]([O-])/C=C/c1c(OCc2ccccc2)ccc2ccccc12`, the GFP response vs DMSO was 102% (inactive) in experiment [1], 104% in experiment [1] (setting [6]), 101% in experiment [1] (setting [7]) and 98.8% (inactive) in experiment [3]. The results for the GFP response relative to DMSO in experiment [2], in experiment [2] (setting [8]) and in experiment [2] (setting [9]) were 112% (inactive), 106% and 118%, respectively. Further, the GFP response, % of DMSO in experiment [4] was 102% (inactive); in experiment [5], 99.7% (inactive); in experiment [5] (setting [6]), 103%; in experiment [5] (setting [7]), 94.7%.

On to `O=C(COC(=O)c1cccs1)Nc1nc(-c2ccccc2)cs1`, for which the GFP response vs DMSO in experiment [1] was 97% (inactive); in experiment [1] (setting [6]) it was 95.6%; in experiment [1] (setting [7]), 98.4%; in experiment [3] it was 96.2% (inactive). In addition, the GFP response relative to DMSO was 99.2% (inactive) in experiment [2], 99.2% in experiment [2] (setting [8]) and 99.3% in experiment [2] (setting [9]). Further, the GFP response, % of DMSO in experiment [4] was 99.1% (inactive); in experiment [5], 99.7% (inactive); in experiment [5] (setting [6]) it was 99.1%; in experiment [5] (setting [7]), 96.1%.

Take `COc1ccc(NC(=O)CCc2nc(-c3ccccc3F)no2)cc1`: the GFP response vs DMSO in experiment [1] was 95.6% (inactive); in experiment [1] (setting [6]), 95.9%; in experiment [1] (setting [7]), 93.1%; in experiment [3], 101% (inactive). Further, the GFP response relative to DMSO is 106% (inactive) in experiment [2], 101% in experiment [2] (setting [8]) and 106% in experiment [2] (setting [9]). The GFP response, % of DMSO in experiment [4] was 97.7% (inactive); in experiment [5], 97.2% (inactive); in experiment [5] (setting [6]), 95.8%; in experiment [5] (setting [7]) it was 94.9%.

For the compound `CS(=O)(=O)c1sc(C#N)c2c1C(=O)CC(c1ccccc1)C2` (stereo unspecified), the GFP response vs DMSO in experiment [1] was 103% (inactive); in experiment [1] (setting [6]), 111%; in experiment [1] (setting [7]) it was 96.6%; in experiment [3] it was 116% (inactive). Also, the GFP response relative to DMSO in experiment [2] was 174% (active); in experiment [2] (setting [8]), 168%; in experiment [2] (setting [9]) it was 179%. Moreover, the GFP response, % of DMSO was 117% (inactive) in experiment [4], 105% (inactive) in experiment [5], 111% in experiment [5] (setting [6]) and 95.7% in experiment [5] (setting [7]).

In the case of `COc1cccc2c1Oc1ncccc1N(C(=O)CCC(=O)NCc1ccccc1Cl)C2`, the GFP response vs DMSO in experiment [1] is 95.6% (inactive); in experiment [1] (setting [6]) it was 97.9%; in experiment [1] (setting [7]) it was 95.8%; in experiment [3], 99% (inactive). The GFP response relative to DMSO in experiment [2] was 97% (inactive); in experiment [2] (setting [8]), 97.5%; in experiment [2] (setting [9]), 96.2%. Moreover, the GFP response, % of DMSO in experiment [4] is 99.6% (inactive); in experiment [5], 103% (inactive); in experiment [5] (setting [6]) it was 103%; in experiment [5] (setting [7]), 103%.

Consider `COc1cccc(/C=N/NC(=O)CCC(=O)Nc2ccc(Br)cc2)c1`, for which the GFP response vs DMSO in experiment [1] was 98.9% (inactive); in experiment [1] (setting [6]) it was 100%; in experiment [1] (setting [7]), 98%; in experiment [3], 108% (inactive). In addition, the GFP response relative to DMSO in experiment [2] was 90.6% (inactive); in experiment [2] (setting [8]), 92.9%; in experiment [2] (setting [9]), 90.3%. Moreover, the GFP response, % of DMSO in experiment [4] was 100% (inactive); in experiment [5], 98.6% (inactive); in experiment [5] (setting [6]), 101%; in experiment [5] (setting [7]), 99.3%.

For the compound `CCCCOc1ccc(C(=O)N2CCN(c3ccc(N4CCOCC4)nn3)CC2)cc1`, the GFP response vs DMSO is 97.4% (inactive) in experiment [1], 99.1% in experiment [1] (setting [6]), 94.9% in experiment [1] (setting [7]) and 98.3% (inactive) in experiment [3]. Besides, the GFP response relative to DMSO in experiment [2] is 97.9% (inactive); in experiment [2] (setting [8]), 97.6%; in experiment [2] (setting [9]), 97.2%. Also, the GFP response, % of DMSO in experiment [4] was 97.2% (inactive); in experiment [5] it was 98.3% (inactive); in experiment [5] (setting [6]), 101%; in experiment [5] (setting [7]), 98.5%.

In the case of `CCn1c(=O)c(C(=O)Nc2ccccc2C)c(O)c2ccccc21`, the GFP response vs DMSO was 97.8% (inactive) in experiment [1], 98.1% in experiment [1] (setting [6]), 97.9% in experiment [1] (setting [7]) and 105% (inactive) in experiment [3]. In addition, the GFP response relative to DMSO is 102% (inactive) in experiment [2], 102% in experiment [2] (setting [8]) and 99.3% in experiment [2] (setting [9]). Moreover, the GFP response, % of DMSO was 96% (inactive) in experiment [4], 96.9% (inactive) in experiment [5], 99.1% in experiment [5] (setting [6]) and 96.1% in experiment [5] (setting [7]).

Take `N#C/C(=C\c1cccc(Oc2ccccc2)c1)C(=O)N1CCOCC1`: the GFP response vs DMSO in experiment [1] was 97.8% (inactive); in experiment [1] (setting [6]), 97.8%; in experiment [1] (setting [7]), 95.1%; in experiment [3] it was 98.8% (inactive). In addition, the GFP response relative to DMSO in experiment [2] is 137% (inactive); in experiment [2] (setting [8]), 128%; in experiment [2] (setting [9]), 141%. Further, the GFP response, % of DMSO in experiment [4] was 104% (inactive); in experiment [5], 90.9% (inactive); in experiment [5] (setting [6]), 90.5%; in experiment [5] (setting [7]), 87.8%.

Consider `COc1ccccc1NC(=O)c1ccc(N)cc1`, for which the GFP response vs DMSO in experiment [1] is 98% (inactive); in experiment [1] (setting [6]), 98%; in experiment [1] (setting [7]), 98.1%; in experiment [3], 99.5% (inactive). For the same compound, the GFP response relative to DMSO is 100% (inactive) in experiment [2], 102% in experiment [2] (setting [8]) and 100% in experiment [2] (setting [9]). Also, the GFP response, % of DMSO in experiment [4] is 98.7% (inactive); in experiment [5], 102% (inactive); in experiment [5] (setting [6]), 104%; in experiment [5] (setting [7]), 101%.

Take `Cc1cc(C)c(OCC(=O)Nc2nc(-c3ccccn3)cs2)c(C)c1`: the GFP response vs DMSO in experiment [1] was 98.6% (inactive); in experiment [1] (setting [6]) it was 98.3%; in experiment [1] (setting [7]) it was 98.8%; in experiment [3] it was 103% (inactive). Moreover, the results for the GFP response relative to DMSO in experiment [2], in experiment [2] (setting [8]) and in experiment [2] (setting [9]) were 121% (inactive), 115% and 126%, respectively. The GFP response, % of DMSO was 95.8% (inactive) in experiment [4], 92.2% (inactive) in experiment [5], 95.2% in experiment [5] (setting [6]) and 88.8% in experiment [5] (setting [7]).

Consider `COc1ccccc1C(=O)NNC(=O)C(=O)Nc1cccc(Cl)c1C`, for which the GFP response vs DMSO in experiment [1] was 106% (inactive); in experiment [1] (setting [6]), 111%; in experiment [1] (setting [7]), 101%; in experiment [3], 116% (inactive). Moreover, the values for the GFP response relative to DMSO in experiment [2], in experiment [2] (setting [8]) and in experiment [2] (setting [9]) were 112% (inactive), 118% and 109%, respectively. Also, the GFP response, % of DMSO was 109% (inactive) in experiment [4], 119% (inactive) in experiment [5], 122% in experiment [5] (setting [6]) and 113% in experiment [5] (setting [7]).

Regarding `CCOc1ccc(S(=O)(=O)n2ccnc2C)cc1`, the GFP response vs DMSO in experiment [1] is 99.7% (inactive); in experiment [1] (setting [6]) it was 100%; in experiment [1] (setting [7]), 98.4%; in experiment [3] it was 102% (inactive). Also, the GFP response relative to DMSO is 96.2% (inactive) in experiment [2], 97.2% in experiment [2] (setting [8]) and 98.3% in experiment [2] (setting [9]). For the same compound, the GFP response, % of DMSO in experiment [4] is 102% (inactive); in experiment [5], 104% (inactive); in experiment [5] (setting [6]), 103%; in experiment [5] (setting [7]), 104%.

On to `CC(=O)S[C@@H]1CC2=CC(=O)CC[C@]2(C)[C@H]2CC[C@@]3(C)[C@@H](CC[C@@]34CCC(=O)O4)[C@H]12`, for which the GFP response vs DMSO was 101% (inactive) in experiment [1], 99.2% in experiment [1] (setting [6]), 100% in experiment [1] (setting [7]) and 100% (inactive) in experiment [3]. The GFP response relative to DMSO was 97.4% (inactive) in experiment [2], 97.2% in experiment [2] (setting [8]) and 98.3% in experiment [2] (setting [9]). Also, the GFP response, % of DMSO in experiment [4] was 95.9% (inactive); in experiment [5], 99.1% (inactive); in experiment [5] (setting [6]), 96.5%; in experiment [5] (setting [7]), 98.7%.

In the case of `Cc1ccc(N2C(=O)C3C4C=CC(CNC(=S)Nc5ccc(Cl)cc5)(O4)C3C2=O)cc1` (stereo unspecified), the GFP response vs DMSO is 102% (inactive) in experiment [1], 101% in experiment [1] (setting [6]), 100% in experiment [1] (setting [7]) and 102% (inactive) in experiment [3]. The values for the GFP response relative to DMSO in experiment [2], in experiment [2] (setting [8]) and in experiment [2] (setting [9]) were 101% (inactive), 103% and 102%, respectively. Moreover, the GFP response, % of DMSO was 102% (inactive) in experiment [4], 99.1% (inactive) in experiment [5], 98.1% in experiment [5] (setting [6]) and 97.7% in experiment [5] (setting [7]).
